Results: ChEMBL document CHEMBL2380256, “Discovery of novel Jak2-Stat pathway inhibitors with extended residence time on target” (Bioorg Med Chem Lett, 2013)
Active and inactive are the calls of the source. No cut-off for these calls is given here.

Key:
[1] = Total plasma concentration in nude mouse allografted with mouse Ba/F3 cells expressing JAK2 TEL domain at 5 mg/kg, po qd measured at 8 hrs; assay type: ADME, organism-based, BaF3; design: dose 5 mg/kg, route oral
Procedure, shortened: (§1)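 Female nude mice implanted intravenously with Ba/F3 TEL-JAK2 cells on day 0 and dosed orally on day 10. Total plasma drug concentration was measured at the stated times post-dose, averaged over n = 3 per dose and time point.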

[2] = Total plasma concentration in nude mouse allografted with mouse Ba/F3 cells expressing JAK2 TEL domain at 10 mg/kg, po qd measured at 8 hrs; assay type: ADME, organism-based, BaF3; design: dose 10 mg/kg, route oral; procedure, shortened: as §1
[3] = Total plasma concentration in nude mouse allografted with mouse Ba/F3 cells expressing JAK2 TEL domain at 5 mg/kg, po qd measured at 6 hrs; assay type: ADME, organism-based, BaF3; design: dose 5 mg/kg, route oral; procedure, shortened: as §1
[4] = Total plasma concentration in nude mouse allografted with mouse Ba/F3 cells expressing JAK2 TEL domain at 5 mg/kg, po qd measured at 2 hrs; assay type: ADME, organism-based, BaF3; design: dose 5 mg/kg, route oral; procedure, shortened: as §1
[5] = Total plasma concentration in nude mouse allografted with mouse Ba/F3 cells expressing JAK2 TEL domain at 10 mg/kg, po qd measured at 2 hrs; assay type: ADME, organism-based, BaF3; design: dose 10 mg/kg, route oral; procedure, shortened: as §1
[6] = Total plasma concentration in nude mouse allografted with mouse Ba/F3 cells expressing JAK2 TEL domain at 10 mg/kg, po qd measured at 6 hrs; assay type: ADME, organism-based, BaF3; design: dose 10 mg/kg, route oral; procedure, shortened: as §1
Mus musculus [7] = assay: In vivo inhibition of JAK2 TEL domain (unknown origin) transfected in mouse Ba/F3 cells allografted in nude mouse assessed as inhibition of STAT5 phosphorylation at 5 mg/kg, po qd measured at 8 hrs relative to vehicle-treated control; assay type: functional; details: BaF3, 8 h
Procedure, shortened: (§2)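 Female nude mice implanted intravenously with Ba/F3 TEL-JAK2 cells on day 0 and given a single oral dose on day 10. pStat5 was measured at the stated times post-dose. % inhibition was scaled between vehicle and a control inhibitor as maximum and minimum, with n = 3 per dose and time point, reported as mean ±SD.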

Mus musculus [8] = assay: In vivo inhibition of JAK2 TEL domain (unknown origin) transfected in mouse Ba/F3 cells allografted in nude mouse assessed as inhibition of STAT5 phosphorylation at 10 mg/kg, po qd measured at 8 hrs relative to vehicle-treated control; assay type: functional; details: BaF3, 8 h; procedure, shortened: as §2
[9] = Fraction unbound in nude mouse plasma allografted with mouse Ba/F3 cells expressing JAK2 TEL domain at 5 to 10 mg/kg, po qd after 6 hrs; assay type: ADME, organism-based, BaF3; design: dose 5-10 mg/kg, route oral
Mus musculus [10] = assay: In vivo inhibition of JAK2 TEL domain (unknown origin) transfected in mouse Ba/F3 cells allografted in nude mouse assessed as inhibition of STAT5 phosphorylation at 5 mg/kg, po qd after 6 hrs; assay type: functional, organism-based; design: dose 5 mg/kg; details: BaF3; procedure, shortened: as §2
Mus musculus [11] = assay: In vivo inhibition of JAK2 TEL domain (unknown origin) transfected in mouse Ba/F3 cells allografted in nude mouse assessed as inhibition of STAT5 phosphorylation at 10 mg/kg, po qd after 6 hrs relative to vehicle-treated control; assay type: functional; details: BaF3, 6 h; procedure, shortened: as §2
[12] = biological target: T1, Tyrosine-protein kinase JAK2 (Homo sapiens, UniProt O60674); assay: Inhibition of JAK2 TEL domain (unknown origin) transfected in mouse Ba/F3 cells; assay type: cell-based; details: baf3
Target sequence in this assay (O60674 whole entry, looked up, the tested form may be a part): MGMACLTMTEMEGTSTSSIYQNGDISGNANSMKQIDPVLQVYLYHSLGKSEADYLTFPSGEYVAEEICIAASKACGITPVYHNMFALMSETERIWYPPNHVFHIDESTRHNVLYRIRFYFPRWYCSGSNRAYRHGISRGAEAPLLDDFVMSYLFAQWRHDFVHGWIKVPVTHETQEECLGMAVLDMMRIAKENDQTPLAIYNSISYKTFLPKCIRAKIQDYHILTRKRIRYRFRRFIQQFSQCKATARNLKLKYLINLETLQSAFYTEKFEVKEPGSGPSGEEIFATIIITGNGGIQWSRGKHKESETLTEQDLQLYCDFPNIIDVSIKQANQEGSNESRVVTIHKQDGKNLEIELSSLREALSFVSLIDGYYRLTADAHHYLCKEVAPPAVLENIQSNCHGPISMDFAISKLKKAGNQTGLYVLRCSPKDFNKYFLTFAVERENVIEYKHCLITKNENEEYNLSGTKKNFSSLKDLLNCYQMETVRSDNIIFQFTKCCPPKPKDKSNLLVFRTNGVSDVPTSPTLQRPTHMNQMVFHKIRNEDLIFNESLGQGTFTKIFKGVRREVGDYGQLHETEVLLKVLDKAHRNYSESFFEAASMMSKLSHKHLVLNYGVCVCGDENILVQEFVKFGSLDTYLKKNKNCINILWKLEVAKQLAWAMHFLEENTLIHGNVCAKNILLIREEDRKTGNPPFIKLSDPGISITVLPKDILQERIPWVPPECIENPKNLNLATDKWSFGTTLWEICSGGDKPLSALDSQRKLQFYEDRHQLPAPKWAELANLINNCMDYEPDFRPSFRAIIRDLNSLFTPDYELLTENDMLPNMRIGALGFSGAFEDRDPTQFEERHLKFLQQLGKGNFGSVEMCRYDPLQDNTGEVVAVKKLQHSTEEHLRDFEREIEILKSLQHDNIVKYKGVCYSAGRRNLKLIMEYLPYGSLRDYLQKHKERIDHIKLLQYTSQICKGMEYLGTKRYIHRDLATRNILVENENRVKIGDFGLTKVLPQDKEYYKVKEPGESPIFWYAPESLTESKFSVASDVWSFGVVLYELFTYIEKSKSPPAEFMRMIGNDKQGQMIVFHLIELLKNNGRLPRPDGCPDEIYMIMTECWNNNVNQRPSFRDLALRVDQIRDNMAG

[13] = biological target: T2, Tyrosine-protein kinase JAK3 (Homo sapiens, UniProt P52333); assay: Inhibition of JAK3 TEL domain (unknown origin) transfected in mouse Ba/F3 cells; assay type: cell-based, BaF3
T2 sequence (P52333 whole entry): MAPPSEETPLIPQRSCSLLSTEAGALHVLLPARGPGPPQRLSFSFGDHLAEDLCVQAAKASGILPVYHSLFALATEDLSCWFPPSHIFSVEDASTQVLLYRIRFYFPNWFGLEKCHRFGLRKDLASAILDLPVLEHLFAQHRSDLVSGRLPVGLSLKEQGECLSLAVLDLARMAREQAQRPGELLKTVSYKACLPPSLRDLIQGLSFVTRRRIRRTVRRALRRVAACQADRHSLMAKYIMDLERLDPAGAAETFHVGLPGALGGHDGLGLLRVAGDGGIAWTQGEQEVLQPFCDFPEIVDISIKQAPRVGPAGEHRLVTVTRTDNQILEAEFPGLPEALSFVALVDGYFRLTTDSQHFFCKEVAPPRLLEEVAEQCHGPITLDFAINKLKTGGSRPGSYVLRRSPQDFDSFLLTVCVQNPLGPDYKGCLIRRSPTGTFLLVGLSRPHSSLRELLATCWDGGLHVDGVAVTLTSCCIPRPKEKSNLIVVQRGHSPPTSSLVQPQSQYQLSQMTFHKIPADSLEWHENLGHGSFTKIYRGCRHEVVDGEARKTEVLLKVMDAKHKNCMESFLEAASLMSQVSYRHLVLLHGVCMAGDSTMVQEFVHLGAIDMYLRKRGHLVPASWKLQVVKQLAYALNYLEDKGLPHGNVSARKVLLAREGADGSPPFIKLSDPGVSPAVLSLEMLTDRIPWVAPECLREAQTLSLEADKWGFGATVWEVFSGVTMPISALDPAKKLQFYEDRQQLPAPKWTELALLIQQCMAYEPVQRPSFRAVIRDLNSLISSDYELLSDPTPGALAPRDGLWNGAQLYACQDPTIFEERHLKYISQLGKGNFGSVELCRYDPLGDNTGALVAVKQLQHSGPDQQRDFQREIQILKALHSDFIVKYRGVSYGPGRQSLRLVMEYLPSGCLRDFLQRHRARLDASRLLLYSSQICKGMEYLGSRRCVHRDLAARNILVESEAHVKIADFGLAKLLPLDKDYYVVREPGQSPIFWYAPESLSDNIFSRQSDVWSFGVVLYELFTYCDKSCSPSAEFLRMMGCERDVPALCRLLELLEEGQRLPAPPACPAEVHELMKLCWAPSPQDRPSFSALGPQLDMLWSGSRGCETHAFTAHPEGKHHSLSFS

Hepatocyte = assay: Metabolic stability in human hepatocytes measured per 10^6 cells; assay type: ADME, cell-based
[14] = Volume of distribution at steady state in beagle dog at 5 mg/kg, po and 2.5 mg/kg, iv; assay type: ADME, organism-based, Canis lupus familiaris; details: in vivo, read-out: Vdss
Procedure, shortened: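 Male Beagle dogs. Oral 5 mg/kg in 0.1% HPMC; intravenous 2.5 mg/kg in HP-β-CD.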

[15] = Volume of distribution at steady state in CD1 mouse at 10 mg/kg, po and 3 mg/kg, iv; assay type: ADME, organism-based; details: in vivo, read-out: Vdss
Procedure, shortened: (§3)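 Single-dose PK: female CD-1 mice and male Han Wistar rats, 10 mg/kg po in 0.1% HPMC and 3 mg/kg iv in DMA/PEG/saline 40/40/20.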

[16] = Volume of distribution at steady state in Han Wistar rat at 10 mg/kg, po and 3 mg/kg, iv; assay type: ADME, organism-based; details: in vivo, read-out: Vdss
[17] = Clearance in beagle dog at 5 mg/kg, po and […] mg/kg, iv; assay type: ADME, organism-based, Canis lupus familiaris; details: in vivo, 2.5 mg/kg
[18] = Clearance in CD1 mouse at 10 mg/kg, po and 3 mg/kg, iv; assay type: ADME, organism-based; details: in vivo; procedure, shortened: as §3
[19] = Clearance in Han Wistar rat at 10 mg/kg, po and 3 mg/kg, iv; assay type: ADME, organism-based; details: in vivo; procedure, shortened: as §3
[20] = AUC in CD1 mouse at 10 mg/kg, po and 3 mg/kg, iv; assay type: ADME, organism-based; details: plasma; procedure, shortened: as §3
[21] = AUC in Han Wistar rat at 10 mg/kg, po and 3 mg/kg, iv; assay type: ADME, organism-based; details: plasma; procedure, shortened: as §3
[22] = Oral bioavailability in CD1 mouse at 10 mg/kg; assay type: ADME, organism-based; details: in vivo
Procedure, shortened: (§4)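 Oral bioavailability in female CD-1 mice and male Han Wistar rats: 10 mg/kg po (0.1% HPMC) versus 3 mg/kg iv (DMA/PEG/saline 40/40/20). %F = (AUCpo × DoseIV)/(AUCIV × Dosepo) × 100.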

[23] = Oral bioavailability in Han Wistar rat at 10 mg/kg; assay type: ADME, organism-based; details: in vivo; procedure, shortened: as §4
[24] = Growth inhibition of human UKE1 cells harboring JAK2 V617F mutant after 2 days by [3H]-thymidine incorporation assay; assay type: functional
SET-2 = assay: Growth inhibition of human SET2 harboring JAK2 V617F mutant after 24 hrs by Alamar Blue assay; assay type: functional; details: SET-2, 24 h
[25] = biological target: T1, Tyrosine-protein kinase JAK2; assay: Competitive inhibition of JAK2 (unknown origin)
Target sequence in this assay (O60674 whole entry, the tested form may be a part): as the sequence (O60674 whole entry, looked up, the tested form may be a part) above

[26] = Growth inhibition of mouse BA/F3 cells transfected with JAK3 TEL domain after 24 hrs by Alamar Blue assay; assay type: functional, cell-based; details: BaF3, 24 h
[27] = Growth inhibition of mouse BA/F3 cells transfected with JAK2 TEL domain after 24 hrs by Alamar Blue assay; assay type: functional; details: BaF3, 24 h
[28] = biological target: T2, Tyrosine-protein kinase JAK3; assay: Inhibition of JAK3 (unknown origin) using biotinylated poly-EY peptide as substrate after 60 mins by HTRF assay
[29] = biological target: T1, Tyrosine-protein kinase JAK2; assay: Inhibition of JAK2 (unknown origin) using biotinylated TYK2 peptide as substrate after 60 mins
Target sequence in this assay (O60674 whole entry, the tested form may be a part): as the sequence (O60674 whole entry, looked up, the tested form may be a part) above

Homo sapiens = species: Homo sapiens; assay: Selectivity ratio of IC50 for JAK3 (unknown origin) to IC50 for JAK2 (unknown origin)
Procedure, shortened: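 Jak2 and Jak3 enzyme IC50s determined at 5 mM ATP; the ratio is the Jak3 IC50 divided by the Jak2 IC50.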

With Cc1cc(Nc2nc(N[C@@H](C)c3ncc(F)cc3F)c(F)c(N3CCOCC3)n2)n[nH]1 the concentration at 8 h [1] was 55 ng/mL, the concentration at 8 h [2] was 123 ng/mL and the concentration at 6 h [3] was 98 ng/mL. It also gave a concentration at 2 h [4] of 228 ng/mL, a concentration at 2 h [5] of 376 ng/mL and a concentration at 6 h [6] of 248 ng/mL. The inhibition in vivo at 5 mg/kg (Mus musculus [7]) was 50%, the inhibition in vivo at 10 mg/kg (Mus musculus [8]) was 70% and the fraction unbound at 6 h [9] was 0.06. For the same molecule, the inhibition (Mus musculus [10]) was “Active”, the inhibition in vivo at 10 mg/kg (Mus musculus [11]) was over 80% and the IC50 [12] was 7 nM. The IC50 [13] was 370 nM, the Stability (Hepatocyte) was 5.2 µL/min/1e6 cells and the Vd [14] was 2.5 L/kg. The Vd [15] was 2.9 L/kg, the Vd [16] was 3.1 L/kg and the clearance [17] was 14 mL/min/kg. For the same molecule, the clearance [18] was 18 mL/min/kg, the clearance [19] was 12 mL/min/kg and the AUC [20] was 13.3 µM·h. It also gave an AUC [21] of 17.7 µM·h, a bioavailability [22] of 64% and a bioavailability [23] of 51%. The GI50 [24] was 22 nM, the GI50 (SET-2) was 14 nM and the Ki [25] was 1.41 nM. It also gave a GI50 ([26]; read-out: GI50) of 300 nM, a GI50 [27] of 8 nM and an IC50 [28] of 8 nM. The IC50 [29] was 3 nM.

In the case of Cc1cc(Nc2nc(N[C@@H](C)c3ccc(F)cn3)c(Cl)c(N3CCOCC3)n2)[nH]n1, the IC50 [28] is reported as 262 nM and the IC50 [29] is reported as 6 nM.

Cc1cc(Nc2cc(N3CCOCC3)nc(N[C@@H](C)c3ncc(F)cn3)n2)n[nH]1 gave a Ratio IC50 (Homo sapiens) of over 10.

With Cc1cc(Nc2nc(O[C@@H](C)c3ccc(F)cn3)c(F)c(N3CCOCC3)n2)n[nH]1 the GI50 ([26]; read-out: GI50) was 240 nM, the GI50 [27] was 16 nM and the IC50 [28] was 87 nM. For the same molecule, the IC50 [29] was 4 nM.

Cc1cc(Nc2nc(N[C@@H](C)c3ccc(F)cn3)c(F)c(N3CCOCC3)n2)n[nH]1 gave a GI50 ([26]; read-out: GI50) of 850 nM, a GI50 [27] of 19 nM and an IC50 [28] of 262 nM. For the same molecule, the IC50 [29] was 6 nM.

Cc1cc(Nc2nc(N[C@@H](C)c3ncc(F)cn3)cc(N3CCOCC3)n2)n[nH]1 showed a GI50 [27] of 58 nM, an IC50 [28] of 95 nM and an IC50 [29] of 5 nM.

Molecule Cc1cnc(Nc2nc(N[C@@H](C)c3ncc(F)cn3)nc(N3CCOCC3)c2F)s1 has a GI50 ([26]; read-out: GI50) of 4900 nM, a GI50 [27] of 30 nM and an IC50 [28] of over 30000 nM. The IC50 [29] was 25 nM.

For Cc1cc(Nc2nc(N[C@@H](C)c3ccc(F)cn3)c(F)c(N3CCNCC3)n2)n[nH]1, the GI50 [26] was 480 nM, the IC50 [28] was 30 nM and the IC50 [29] was 4 nM.

Work on Cc1cc(Nc2nc(N[C@@H](C)c3ccc(F)cn3)c(F)c(N3CCS(=O)(=O)CC3)n2)n[nH]1 yielded a GI50 ([26]; read-out: GI50) of 270 nM, an IC50 [28] of 4 nM and an IC50 [29] of 3 nM.
